The source made the active and inactive calls. The calls are words filed in the database; no cut-off is given here.
Legend:
[1] = system: Cryptococcus gattii species complex; assay: Antimicrobial activity against Cryptococcus gattii serotype B isolate NIH771 assessed as heteroresistant isolates at 2 ug/ml; type: functional, Cryptococcus bacillisporus
How it was run: (§1)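 Population analysis: cells suspended in sterile saline at 1 × 10³ to 4 × 10³ CFU/ml and plated on plain YPD agar or YPD agar with various fluconazole concentrations. Plates incubated at 30°C for 72 h. The resistant subpopulation at each concentration is recorded as a percentage of the population.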

[2] = system: Cryptococcus gattii species complex; assay: Antimicrobial activity against Cryptococcus gattii serotype B isolate B4506 assessed as heteroresistant isolates at 2 ug/ml; type: functional, Cryptococcus bacillisporus; how it was run: as §1
[3] = system: Cryptococcus gattii species complex; assay: Antimicrobial activity against Cryptococcus gattii serotype C isolate NIH298 assessed as heteroresistant isolates at 2 ug/ml; type: functional, Cryptococcus bacillisporus
How it was run: (§2)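 Cell suspensions of 1 × 10^3 to 4 × 10^3 CFU/ml were made in sterile saline and plated on plain YPD agar or YPD agar with various fluconazole concentrations. Plates were incubated at 30°C for 72 h, and the percentage of resistant subpopulation emerging was recorded.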

[4] = system: Cryptococcus gattii species complex; assay: Antimicrobial activity against Cryptococcus gattii serotype C isolate H0058-1-818 assessed as heteroresistant isolates at 2 ug/ml; type: functional, Cryptococcus bacillisporus
How it was run: (§3)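 Population analysis: saline cell suspensions (1 × 103 to 4 × 10^3 CFU/ml) plated on plain YPD agar or YPD agar with various fluconazole concentrations; growth recorded after 72 h at 30°C; percentage of resistant subpopulation at each drug level calculated relative to drug-free plate growth.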

[5] = system: Cryptococcus gattii species complex; assay: Antimicrobial activity against Cryptococcus gattii serotype B isolate NIH200 assessed as heteroresistant isolates at 4 ug/ml; type: functional, Cryptococcus bacillisporus; how it was run: as §1
[6] = system: Cryptococcus gattii species complex; assay: Antimicrobial activity against Cryptococcus gattii serotype B isolate NIH535 assessed as heteroresistant isolates at 4 ug/ml; type: functional, Cryptococcus bacillisporus; how it was run: as §1
[7] = system: Cryptococcus gattii species complex; assay: Antimicrobial activity against Cryptococcus gattii serotype B isolate NIH184 assessed as heteroresistant isolates at 4 ug/ml; type: functional, Cryptococcus bacillisporus; how it was run: as §1
[8] = system: Cryptococcus deuterogattii; assay: Antimicrobial activity against Cryptococcus gattii serotype B isolate NIH444 assessed as heteroresistant isolates at 4 ug/ml; type: functional, Cryptococcus bacillisporus; how it was run: as §1
[9] = system: Cryptococcus gattii species complex; assay: Antimicrobial activity against Cryptococcus gattii serotype B isolate NIH367 assessed as heteroresistant isolates at 4 ug/ml; type: functional, Cryptococcus bacillisporus; how it was run: as §1
[10] = system: Cryptococcus gattii species complex; assay: Antimicrobial activity against Cryptococcus gattii serotype B isolate RB3 assessed as heteroresistant isolates at 4 ug/ml; type: functional, Cryptococcus bacillisporus; how it was run: as §3
[11] = system: Cryptococcus gattii species complex; assay: Antimicrobial activity against Cryptococcus gattii serotype B isolate RAM002 assessed as heteroresistant isolates at 4 ug/ml; type: functional, Cryptococcus bacillisporus; how it was run: as §3
[12] = system: Cryptococcus bacillisporus; assay: Antimicrobial activity against Cryptococcus gattii serotype C isolate NIH191 assessed as heteroresistant isolates at 4 ug/ml; type: functional; how it was run: as §3
[13] = system: Cryptococcus gattii species complex; assay: Antimicrobial activity against Cryptococcus gattii serotype B isolate VPB571-058 assessed as concentration required for heteroresistance; type: functional, Cryptococcus bacillisporus
[14] = system: Cryptococcus gattii species complex; assay: Antimicrobial activity against Cryptococcus gattii serotype B isolate B5765 assessed as concentration required for heteroresistance; type: functional, Cryptococcus bacillisporus
How it was run: (§4)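 Fluconazole spot test: 10-fold serial dilutions of each single-colony-purified strain spotted on YPD agar alone and YPD agar with fluconazole at 4 to 128 μg/ml. The level of heteroresistance to fluconazole (LHF) is the lowest drug concentration at which minor resistant subpopulations emerge within the spot.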

[15] = system: Cryptococcus gattii species complex; assay: Antimicrobial activity against Cryptococcus gattii serotype C isolate NIH139 assessed as concentration required for heteroresistance; type: functional, Cryptococcus bacillisporus
[16] = system: Cryptococcus bacillisporus; assay: Antimicrobial activity against Cryptococcus gattii serotype C isolate NIH191 assessed as concentration required for heteroresistance; type: functional
[17] = system: Cryptococcus gattii species complex; assay: Antimicrobial activity against Cryptococcus gattii serotype C isolate NIH312 assessed as concentration required for heteroresistance; type: functional, Cryptococcus bacillisporus
How it was run: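 […] on YPD agar at 4 to 128 μg/ml. The lowest drug concentration at which minor resistant subpopulations emerged within the patch was scored as the strain's level of heteroresistance.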

[18] = system: Cryptococcus gattii species complex; assay: Antimicrobial activity against Cryptococcus gattii serotype C isolate H0058-1-2023 assessed as concentration required for heteroresistance; type: functional, Cryptococcus bacillisporus
[19] = system: Cryptococcus gattii species complex; assay: Antimicrobial activity against Cryptococcus gattii serotype C isolate H0058-1-818 assessed as concentration required for heteroresistance; type: functional, Cryptococcus bacillisporus
[20] = system: Cryptococcus gattii species complex; assay: Antimicrobial activity against Cryptococcus gattii serotype B isolate NIH754 assessed as heteroresistant isolates at 2 ug/ml; type: functional, Cryptococcus bacillisporus; how it was run: as §1
[21] = system: Cryptococcus deuterogattii; assay: Antimicrobial activity against Cryptococcus gattii serotype B isolate NIH444 assessed as heteroresistant isolates at 2 ug/ml; type: functional, Cryptococcus bacillisporus; how it was run: as §1
[22] = system: Cryptococcus gattii species complex; assay: Antimicrobial activity against Cryptococcus gattii serotype B isolate NIH190 assessed as heteroresistant isolates at 2 ug/ml; type: functional, Cryptococcus bacillisporus; how it was run: as §1
[23] = system: Cryptococcus gattii species complex; assay: Antimicrobial activity against fluconazole-resistant Cryptococcus gattii serotype B isolate RAM15 at 256 ug/ml; type: functional, organism-based; conditions: Cryptococcus bacillisporus
[24] = system: Cryptococcus gattii species complex; assay: Antimicrobial activity against Cryptococcus gattii serotype B isolate NIH281 assessed as concentration required for heteroresistance; type: functional, Cryptococcus bacillisporus; how it was run: as §4
[25] = system: Cryptococcus gattii species complex; assay: Antimicrobial activity against Cryptococcus gattii serotype C isolate H0058-1-1941 assessed as heteroresistant isolates at 16 ug/ml; type: functional, Cryptococcus bacillisporus; how it was run: as §3
[26] = system: Cryptococcus gattii species complex; assay: Antimicrobial activity against Cryptococcus gattii serotype B isolate RB14 assessed as heteroresistant isolates at 32 ug/ml; type: functional, Cryptococcus bacillisporus; how it was run: as §3
[27] = system: Cryptococcus gattii species complex; assay: Antimicrobial activity against Cryptococcus gattii serotype B isolate VPB572-058 assessed as heteroresistant isolates at 32 ug/ml; type: functional, Cryptococcus bacillisporus; how it was run: as §3
[28] = system: Cryptococcus gattii species complex; assay: Antimicrobial activity against Cryptococcus gattii serotype C isolate H0058-1-78 assessed as heteroresistant isolates at 32 ug/ml; type: functional, Cryptococcus bacillisporus; how it was run: as §3
[29] = system: Cryptococcus bacillisporus; assay: Antimicrobial activity against Cryptococcus gattii serotype C isolate NIH191 assessed as heteroresistant isolates at 32 ug/ml; type: functional; how it was run: as §3
[30] = system: Cryptococcus gattii species complex; assay: Antimicrobial activity against Cryptococcus gattii serotype C isolate NIH298 assessed as heteroresistant isolates at 4 ug/ml; type: functional, Cryptococcus bacillisporus; how it was run: as §2
[31] = system: Cryptococcus gattii species complex; assay: Antimicrobial activity against Cryptococcus gattii serotype C isolate H0058-1-1686 assessed as heteroresistant isolates at 4 ug/ml; type: functional, Cryptococcus bacillisporus; how it was run: as §3
[32] = system: Cryptococcus gattii species complex; assay: Antimicrobial activity against Cryptococcus gattii serotype B isolate NIH198 assessed as heteroresistant isolates at 8 ug/ml; type: functional, Cryptococcus bacillisporus; how it was run: as §1
[33] = system: Cryptococcus gattii species complex; assay: Antimicrobial activity against Cryptococcus gattii serotype B isolate NIH184 assessed as heteroresistant isolates at 8 ug/ml; type: functional, Cryptococcus bacillisporus; how it was run: as §1
[34] = system: Cryptococcus deuterogattii; assay: Antimicrobial activity against Cryptococcus gattii serotype B isolate NIH444 assessed as heteroresistant isolates at 8 ug/ml; type: functional, Cryptococcus bacillisporus; how it was run: as §1
[35] = system: Cryptococcus gattii species complex; assay: Antimicrobial activity against Cryptococcus gattii serotype B isolate NIH409 assessed as heteroresistant isolates at 8 ug/ml; type: functional, Cryptococcus bacillisporus; how it was run: as §1
[36] = system: Cryptococcus gattii species complex; assay: Antimicrobial activity against Cryptococcus gattii serotype B isolate NIH286 assessed as heteroresistant isolates at 8 ug/ml; type: functional, Cryptococcus bacillisporus; how it was run: as §1
[37] = system: Cryptococcus gattii species complex; assay: Antimicrobial activity against Cryptococcus gattii serotype B isolate B5763 assessed as heteroresistant isolates at 8 ug/ml; type: functional, Cryptococcus bacillisporus; how it was run: as §1
[38] = system: Cryptococcus gattii species complex; assay: Antimicrobial activity against Cryptococcus gattii serotype C isolate NIH113 assessed as heteroresistant isolates at 8 ug/ml; type: functional, Cryptococcus bacillisporus; how it was run: as §3
[39] = system: Cryptococcus bacillisporus; assay: Antimicrobial activity against Cryptococcus gattii serotype C isolate NIH191 assessed as heteroresistant isolates at 8 ug/ml; type: functional; how it was run: as §2
[40] = system: Cryptococcus gattii species complex; assay: Antimicrobial activity against Cryptococcus gattii serotype B isolate NIH367 assessed as heteroresistant isolates at 16 ug/ml; type: functional, Cryptococcus bacillisporus; how it was run: as §1
[41] = system: Cryptococcus gattii species complex; assay: Antimicrobial activity against Cryptococcus gattii serotype B isolate VPB572-058 assessed as heteroresistant isolates at 16 ug/ml; type: functional, Cryptococcus bacillisporus; how it was run: as §3
[42] = system: Cryptococcus gattii species complex; assay: Antimicrobial activity against Cryptococcus gattii serotype C isolate NIH34 assessed as heteroresistant isolates at 16 ug/ml; type: functional, Cryptococcus bacillisporus; how it was run: as §2

## OC(Cn1cncn1)(Cn1cncn1)c1ccc(F)cc1F [FLUCONAZOLE]
[1]
  Activity: 100%
[2]
  Activity: 100%
[3]
  Activity: 100%
[4]
  Activity: 100%
[5]
  Activity: 0.1%
[6]
  Activity: 0.1%
[7]
  Activity: 100%
[8]
  Activity: 100%
[9]
  Activity: 100%
[10]
  Activity: 100%
[11]
  Activity: 100%
[12]
  Activity: 100%
[13]
  Activity: 32 µg/mL
[14]
  Activity: 16 µg/mL
[15]
  Activity: 32 µg/mL
[16]
  Activity: 32 µg/mL
[17]
  Activity: 32 µg/mL
[18]
  Activity: 32 µg/mL
[19]
  Activity: 32 µg/mL
[20]
  Activity: 100%
[21]
  Activity: 100%
[22]
  Activity: 100%
[23]
  Activity: inactive
[24]
  Activity: 4 µg/mL
[25]
  Activity: 100%
[26]
  Activity: 0.8%
[27]
  Activity: 1.6%
[28]
  Activity: 2.3%
[29]
  Activity: 20%
[30]
  Activity: 100%
[31]
  Activity: 100%
[32]
  Activity: 100%
[33]
  Activity: 100%
[34]
  Activity: 100%
[35]
  Activity: 100%
[36]
  Activity: 100%
[37]
  Activity: 0.03%
[38]
  Activity: 100%
[39]
  Activity: 100%
[40]
  Activity: 9%
[41]
  Activity: 100%
[42]
  Activity: 0.22%

From ChEMBL document CHEMBL1255501, “Heteroresistance of Cryptococcus gattii to fluconazole” (2010)
